# Reference: ChEMBL document CHEMBL1142093, “In vitro activity of the oxazolidinone RWJ-416457 against linezolid-resistant and -susceptible staphylococci and enterococci” (2007)
# Experiments:
# Staphylococcus aureus [1] = assay: Antimicrobial activity against Staphylococcus aureus ST/02/2121 with 23S rRNA T2504C mutation; assay type: functional
# Method in brief: (§1)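 MIC by CLSI agar dilution. Resistant clinical enterococcal and S. aureus isolates came mostly from UK patients, a few from Brazil and Austria. Laboratory mutants were selected from clinical isolate ST/02/2121, RN4220 and hypermutable RN4220ΔmutS. Selection used serial broth passage with linezolid rising arithmetically from 0.5 to 10 μg/ml, then repeated subculture on agar with 10 μg/ml linezolid.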
# Staphylococcus aureus [2] = assay: Antimicrobial activity against Staphylococcus aureus RN4220 deltamutS with 23S rRNA G2576U and A2503G mutation; assay type: functional; method in brief: as §1
# Staphylococcus aureus [3] = assay: Antimicrobial activity against methicillin-resistant Staphylococcus aureus Ho 4280-0257 with heterozygous 23S rRNA G2576U mutation; assay type: functional; method in brief: as §1
# Enterococcus faecium [4] = assay: Antimicrobial activity against Enterococcus faecium Ho 5114-0276 with heterozygous 23S rRNA G2576U mutation; assay type: functional; method in brief: as §1
# Enterococcus faecium [5] = assay: Antimicrobial activity against Enterococcus faecium 44 with heterozygous 23S rRNA G2576U mutation; assay type: functional; method in brief: as §1
# Enterococcus faecium [6] = assay: Antimicrobial activity against Enterococcus faecium 31 with heterozygous 23S rRNA G2576U mutation; assay type: functional; method in brief: as §1
# Staphylococcus aureus [7] = assay: Antimicrobial activity against Staphylococcus aureus ST/02/2121; assay type: functional; method in brief: as §1
# Enterococcus faecalis [8] = assay: Antimicrobial activity against Enterococcus faecalis 25 with heterozygous 23S rRNA G2576U mutation; assay type: functional; method in brief: as §1
# Enterococcus faecalis [9] = assay: Antimicrobial activity against Enterococcus faecalis 37 with heterozygous 23S rRNA G2576U mutation; assay type: functional; method in brief: as §1
# Enterococcus faecium [10] = assay: Antimicrobial activity against Enterococcus faecium Ho 4136-0042; assay type: functional; settings: in the assay text read “H0 4136-0043” for “Ho 4136-0042”
# Method in brief: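 MIC by CLSI agar dilution against a clinical enterococcal isolate. The isolates were either linezolid-susceptible UK clinical isolates (about 100 per group) or among 23 linezolid-resistant clinical enterococci and S. aureus, mostly from UK patients, with a few from Brazil and Austria.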
# Staphylococcus aureus [11] = assay: Antimicrobial activity against methicillin-resistant Staphylococcus aureus B2 with heterozygous 23S rRNA G2576U mutation; assay type: functional; method in brief: as §1
# Staphylococcus aureus [12] = assay: Antimicrobial activity against Staphylococcus aureus RN4220 deltamutS with 23S rRNA G2576U mutation; assay type: functional; method in brief: as §1
# Enterococcus faecium [13] = assay: Antimicrobial activity against Enterococcus faecium Ho 4418-0062 with heterozygous 23S rRNA G2576U mutation; assay type: functional; method in brief: as §1
# Enterococcus faecalis [14] = assay: Antimicrobial activity against Enterococcus faecalis 9 with heterozygous 23S rRNA G2576U mutation; assay type: functional; method in brief: as §1
# Staphylococcus aureus [15] = assay: Antimicrobial activity against Staphylococcus aureus RN4220 deltamutS; assay type: functional; method in brief: as §1
# Staphylococcus aureus [16] = assay: Antimicrobial activity against methicillin-resistant Staphylococcus aureus Ho 4536-0367 with heterozygous 23S rRNA G2576U mutation; assay type: functional; method in brief: as §1
# Enterococcus faecalis [17] = assay: Antimicrobial activity against Enterococcus faecalis Ho 4450-0446 with heterozygous 23S rRNA G2576U mutation; assay type: functional; method in brief: as §1
# Staphylococcus aureus [18] = assay: Antimicrobial activity against methicillin-resistant Staphylococcus aureus Ho 4280-0256 with heterozygous 23S rRNA G2576U mutation; assay type: functional; method in brief: as §1
# Staphylococcus aureus [19] = assay: Antimicrobial activity against Staphylococcus aureus ST/02/2121 with 23S rRNA G2447T mutation; assay type: functional; method in brief: as §1
# Enterococcus faecium [20] = assay: Antimicrobial activity against Enterococcus faecium 3 with heterozygous 23S rRNA G2576U mutation
# Staphylococcus aureus [21] = assay: Antimicrobial activity against Staphylococcus aureus RN4220 with 23S rRNA G2447T mutation; assay type: functional; method in brief: as §1
# Enterococcus faecalis [22] = assay: Antimicrobial activity against Enterococcus faecalis 45 with heterozygous 23S rRNA G2576U mutation; assay type: functional; method in brief: as §1
# Staphylococcus aureus [23] = assay: Antimicrobial activity against Staphylococcus aureus RN4220; assay type: functional; method in brief: as §1
# Enterococcus faecium [24] = assay: Antimicrobial activity against Enterococcus faecium 28 with heterozygous 23S rRNA G2576U mutation; assay type: functional; method in brief: as §1
# Enterococcus faecium [25] = assay: Antimicrobial activity against Enterococcus faecium 2 L1 with homozygous 23S rRNA G2576U mutation
# Staphylococcus aureus [26] = assay: Antimicrobial activity against methicillin-resistant Staphylococcus aureus Ho 4536-0368 with heterozygous 23S rRNA G2576U mutation; assay type: functional; method in brief: as §1
# Staphylococcus aureus [27] = assay: Antimicrobial activity against Staphylococcus aureus RN4220 with 23S rRNA G2576U mutation; assay type: functional; method in brief: as §1
# Staphylococcus aureus [28] = assay: Antimicrobial activity against Staphylococcus aureus RN4220 deltamutS revertant with 23S rRNA G2576U mutation; assay type: functional; method in brief: as §1
# Staphylococcus aureus [29] = assay: Antimicrobial activity against methicillin-resistant Staphylococcus aureus Ho 4280-0258 with heterozygous 23S rRNA G2576U mutation; assay type: functional; method in brief: as §1
# Enterococcus faecium [30] = assay: Antimicrobial activity against Enterococcus faecium 18 with heterozygous 23S rRNA G2576U mutation; assay type: functional; method in brief: as §1
# Enterococcus faecalis [31] = assay: Antimicrobial activity against Enterococcus faecalis 1 L2 with heterozygous 23S rRNA G2576U mutation; assay type: functional; method in brief: as §1
# Enterococcus faecium [32] = assay: Antimicrobial activity against Enterococcus faecium 34 with homozygous 23S rRNA G2576U mutation; assay type: functional; method in brief: as §1
# Enterococcus faecium [33] = assay: Antimicrobial activity against Enterococcus faecium 16 with homozygous 23S rRNA G2576U mutation; assay type: functional; method in brief: as §1
Structure (SMILES),MIC (Staphylococcus aureus [1]) [µg/mL],MIC (Staphylococcus aureus [2]) [µg/mL],MIC (Staphylococcus aureus [3]) [µg/mL],MIC (Enterococcus faecium [4]) [µg/mL],MIC (Enterococcus faecium [5]) [µg/mL],MIC (Enterococcus faecium [6]) [µg/mL],MIC (Enterococcus faecalis [8]) [µg/mL],MIC (Enterococcus faecalis [9]) [µg/mL],MIC (Enterococcus faecium [10]) [µg/mL],MIC (Staphylococcus aureus [11]) [µg/mL],MIC (Staphylococcus aureus [12]) [µg/mL],MIC (Enterococcus faecium [13]) [µg/mL],MIC (Enterococcus faecalis [14]) [µg/mL],MIC (Staphylococcus aureus [16]) [µg/mL],MIC (Staphylococcus aureus [18]) [µg/mL],MIC (Staphylococcus aureus [19]) [µg/mL],MIC (Enterococcus faecium [20]) [µg/mL],MIC (Staphylococcus aureus [21]) [µg/mL],MIC (Enterococcus faecalis [22]) [µg/mL],MIC (Enterococcus faecium [24]) [µg/mL],further results
CC(=O)NC[C@H]1CN(c2ccc(N3Cc4cn(C)nc4C3)c(F)c2)C(=O)O1,8,8,8,2,4,8,16,8,16,8,8,16,16,2,4,4,16,8,8,8,MIC (Staphylococcus aureus [7]): 1 µg/mL; MIC (Staphylococcus aureus [15]): 0.5 µg/mL; MIC (Enterococcus faecalis [17]): 2 µg/mL; MIC (Staphylococcus aureus [23]): 0.5 µg/mL; MIC (Enterococcus faecium [25]): 32 µg/mL; MIC (Staphylococcus aureus [26]): 8 µg/mL; MIC (Staphylococcus aureus [27]): 4 µg/mL; MIC (Staphylococcus aureus [28]): 8 µg/mL; MIC (Staphylococcus aureus [29]): 8 µg/mL; MIC (Enterococcus faecium [30]): 8 µg/mL; MIC (Enterococcus faecalis [31]): 16 µg/mL; MIC (Enterococcus faecium [32]): 32 µg/mL; MIC (Enterococcus faecium [33]): 16 µg/mL
CC(=O)NC[C@H]1CN(c2ccc(N3CCOCC3)c(F)c2)C(=O)O1 [LINEZOLID],16,32,32,8,16,32,32,32,64,32,16,32,64,8,16,16,64,16,32,16,MIC (Enterococcus faecium [25]): 64 µg/mL; MIC (Staphylococcus aureus [26]): 32 µg/mL; MIC (Staphylococcus aureus [27]): 16 µg/mL; MIC (Staphylococcus aureus [28]): 16 µg/mL; MIC (Staphylococcus aureus [29]): 32 µg/mL; MIC (Enterococcus faecium [30]): 32 µg/mL; MIC (Enterococcus faecalis [31]): 32 µg/mL; MIC (Enterococcus faecium [32]): 64 µg/mL; MIC (Enterococcus faecium [33]): 64 µg/mL
